Experimental data from different studies.
Compare with care: the assays were run in different laboratories.
FGFR3: Fibroblast growth factor receptor 3 (FGFR3, Homo sapiens, UniProt P22607)
FGFR3 G697C: Fibroblast growth factor receptor 3 (FGFR3, Homo sapiens, UniProt P22607, G697C)

SMILES	target	assay	conditions	measurement	value
Cc1ccc(NC(=O)c2ccnc(C(F)(F)F)c2)cc1-c1cc(OCCO)nc(N2CCOCC2)c1	FGFR3	binding, competition with immobilised ligand	1 µM	remaining binding	90%
C1=C/COCc2cc(ccc2OCCN2CCCC2)Nc2nccc(n2)-c2cccc(c2)COC/1	FGFR3 G697C	binding	0.1 µM	remaining binding	100%
C[C@H]1CC[C@H](n2c3cnccc3c3cnc(Nc4ccc5c(n4)CCN(C(=O)CO)C5)nc32)CC1	FGFR3	cell-free assay, competition with immobilised ligand	1 µM	remaining binding	100%
C#Cc1cnc(Nc2ccnc(CO)c2)nc1Nc1ccccc1S(C)(=O)=NC#N (stereo not drawn)	FGFR3	cell-free assay	1 µM	remaining signal	28%
CCCCC(=O)Nc1ccc(-c2ccc3ncn(CCC)c(=O)c3c2)cn1	FGFR3	binding, competition with immobilised ligand	0.5 µM	remaining binding	96%
C=CC(=O)N1CCC([C@@H]2CCNc3c(C(N)=O)c(-c4ccc(Oc5ccccc5)cc4)nn32)CC1	FGFR3 G697C	cell-free assay	1 µM	inhibition	14%
N#Cc1ccc(NC(=O)Nc2ccccc2)cc1	FGFR3	cell-free assay, competition with immobilised ligand	25 µM	remaining binding	100%
COc1ccc2oc(-c3ccc4nc(N)oc4c3)c/c(=N\c3ccccc3NC(=O)CCN)c2c1	FGFR3	binding	1 µM	remaining binding	107%
CO[C@@H]1[C@H](N(C)C(=O)c2ccccc2)C[C@H]2O[C@]1(C)n1c3ccccc3c3c4c(c5c6ccccc6n2c5c31)C(=O)NC4	FGFR3	enzyme activity, inhibitor	1 µM	inhibition	3%
